≈ marks a conversion by molar mass, not a printed value.
Experiments:
Plasmodium berghei [1] = assay: Antimalarial activity against Plasmodium berghei NK-65 infected in ICR mouse assessed as survival rate at 100 mg/kg, po administered day 3, 4 and 5 post infection; format: functional
How it was run: (§1)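 Female Swiss outbred ICR mice, 15–20 g, given 1 X 10^6 P. berghei NK-65 infected red cells from donor mice in plasma at day 0 (modified Thompson's test). Patent infection confirmed by tail blood smear on day 3. Oral single daily doses in 0.5% HEC on days 3, 4, 5. Vehicle controls. Survival recorded daily to day 30. Parasitemia from Giemsa thin films on days 3, 6, 13, 20, 27, counting ≥1000 cells.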

Plasmodium berghei [2] = assay: Antimalarial activity against Plasmodium berghei NK-65 infected in ICR mouse assessed as survival rate at 50 mg/kg, po administered day 3, 4 and 5 post infection; format: functional; how it was run: as §1
Raji = assay: Cytotoxicity against human Raji cells at 25 uM after 72 hrs by celltiter-glo assay; format: cell-based
[3] = Apparent volume of distribution during terminal phase in CD1 mouse at 500 mg/kg, po; format: ADME, organism-based; set-up: dose 500 mg/kg, route oral; details: CD1, mouse, in vivo, read-out: Vz/F
How it was run: (§2)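 Female CD-1 mice, 8 weeks old, were given a single oral gavage dose as a suspension in 0.5% methylcellulose in sterile water. Blood was taken from three mice per time point (5 min–24 hr) into K3EDTA and processed to plasma. After acetonitrile protein precipitation, samples were analysed by LC-MS/MS with a warfarin internal standard. Noncompartmental analysis used linear-up/log-down trapezoidal AUC and at least three non-zero concentrations after Tmax.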

[4] = target: T1, ATP-sensitive inward rectifier potassium channel 11 (Homo sapiens, UniProt Q14654); assay: Inhibition of Kir6.2 by patch clamp assay
T1 sequence (Q14654 whole entry): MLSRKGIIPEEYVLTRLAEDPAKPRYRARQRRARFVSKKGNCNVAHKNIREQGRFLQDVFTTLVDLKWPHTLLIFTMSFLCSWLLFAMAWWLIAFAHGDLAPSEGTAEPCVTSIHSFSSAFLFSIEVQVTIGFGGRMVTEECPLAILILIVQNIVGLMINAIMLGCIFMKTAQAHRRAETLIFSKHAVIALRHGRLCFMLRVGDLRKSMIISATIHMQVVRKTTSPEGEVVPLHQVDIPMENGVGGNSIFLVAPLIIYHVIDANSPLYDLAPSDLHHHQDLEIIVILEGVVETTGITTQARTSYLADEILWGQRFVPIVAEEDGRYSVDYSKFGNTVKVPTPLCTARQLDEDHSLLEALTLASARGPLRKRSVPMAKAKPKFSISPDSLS

Plasmodium berghei [5] = assay: Antimalarial activity against Plasmodium berghei NK-65 infected in ICR mouse assessed as parasitemia level at 200 mg/kg, po administered day 3, 4 and 5 post infection measured on day 6 by Geimsa staining; format: functional; how it was run: as §1
Mus musculus [6] = assay: Cmax in CD1 mouse at 20 mg/kg, po; format: ADME, organism-based; set-up: dose 20 mg/kg, route oral; details: in vivo; how it was run: as §2
HEK293 = assay: Cytotoxicity against human HEK293 cells at 25 uM after 72 hrs by celltiter-glo assay; format: cell-based; details: hek293, 72 h
Plasmodium berghei [7] = assay: Antimalarial activity against Plasmodium berghei NK-65 infected in ICR mouse assessed as parasitemia level at 200 mg/kg, po administered day 3, 4 and 5 post infection measured on day 20 by Geimsa staining; format: functional; how it was run: as §1
[8] = Apparent volume of distribution during terminal phase in CD1 mouse at 200 mg/kg, po; format: ADME, organism-based; set-up: dose 200 mg/kg, route oral; details: in vivo, read-out: Vz/F; how it was run: as §2
Mus musculus [9] = assay: Tmax in CD1 mouse at 500 mg/kg, po; format: ADME, organism-based; set-up: dose 500 mg/kg, route oral; details: in vivo; how it was run: as §2
CYP2D6 [10] = target: T2, CYP2D6 (Homo sapiens, UniProt P10635); assay: Inhibition of CYP2D6 in human liver microsomes at 1 uM after 20 mins by LC-MS/MS analysis relative to control; values are per cent of control
T2 sequence (P10635 whole entry): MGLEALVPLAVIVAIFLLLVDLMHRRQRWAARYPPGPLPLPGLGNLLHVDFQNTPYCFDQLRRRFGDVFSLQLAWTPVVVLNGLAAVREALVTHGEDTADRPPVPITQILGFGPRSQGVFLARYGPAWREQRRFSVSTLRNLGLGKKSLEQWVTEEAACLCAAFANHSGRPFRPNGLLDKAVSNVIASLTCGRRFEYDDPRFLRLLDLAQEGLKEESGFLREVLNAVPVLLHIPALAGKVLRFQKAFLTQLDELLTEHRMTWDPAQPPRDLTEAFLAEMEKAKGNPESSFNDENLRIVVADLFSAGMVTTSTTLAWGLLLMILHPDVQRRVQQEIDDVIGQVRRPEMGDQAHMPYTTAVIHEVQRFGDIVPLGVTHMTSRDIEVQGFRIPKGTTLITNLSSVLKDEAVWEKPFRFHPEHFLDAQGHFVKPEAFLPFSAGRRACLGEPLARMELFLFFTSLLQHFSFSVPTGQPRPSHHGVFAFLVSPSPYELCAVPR

Plasmodium falciparum [11] = assay: Antimalarial activity against Plasmodium falciparum K1 after 72 hrs by MSF assay; format: functional, organism-based; details: K1, 72 h
Mus musculus [12] = assay: AUC (0 to infinity) in CD1 mouse at 200 mg/kg, po; format: ADME, organism-based, Plasma; set-up: time infinity, dose 200 mg/kg, route oral; details: in vivo; how it was run: as §2
[13] = Solubility of the compound in PBS at 10 mM after 18 hrs by UV spectroscopic analysis; format: physicochemical
BJ = assay: Cytotoxicity against human BJ cells at 25 uM after 72 hrs by celltiter-glo assay; format: cell-based
Mus musculus [14] = assay: Cmax in CD1 mouse at 200 mg/kg, po; format: ADME, organism-based; set-up: dose 200 mg/kg, route oral; details: in vivo; how it was run: as §2
Mus musculus [15] = assay: Tmax in CD1 mouse at 200 mg/kg, po; format: ADME, organism-based; set-up: dose 200 mg/kg, route oral; details: in vivo; how it was run: as §2
Mus musculus [16] = assay: AUC (0 to infinity) in CD1 mouse at 20 mg/kg, po; format: ADME, organism-based, Plasma; set-up: time infinity, dose 20 mg/kg, route oral; details: in vivo; how it was run: as §2
CYP2D6 [17] = target: T2, CYP2D6; assay: Inhibition of CYP2D6 in human liver microsomes at 10 uM after 20 mins by LC-MS/MS analysis relative to control; values are per cent of control
Plasmodium berghei [18] = assay: Antimalarial activity against Plasmodium berghei NK-65 infected in ICR mouse assessed as parasitemia level at 100 mg/kg, po administered day 3, 4 and 5 post infection measured on day 6 by Geimsa staining; format: functional; how it was run: as §1
Mus musculus [19] = assay: AUC (0 to infinity) in CD1 mouse at 500 mg/kg, po; format: ADME, organism-based, Plasma; set-up: time infinity, dose 500 mg/kg, route oral; details: in vivo; how it was run: as §2
Plasmodium falciparum [20] = assay: Antimalarial activity against Plasmodium falciparum 3D7 after 72 hrs by MSF assay; format: functional, organism-based; details: 3D7, 72 h
Mus musculus [21] = assay: Cmax in CD1 mouse at 500 mg/kg, po; format: ADME, organism-based; set-up: dose 500 mg/kg, route oral; details: in vivo; how it was run: as §2
Mus musculus [22] = assay: Tmax in CD1 mouse at 20 mg/kg, po; format: ADME, organism-based; set-up: dose 20 mg/kg, route oral; details: in vivo; how it was run: as §2
Plasmodium berghei [23] = assay: Antimalarial activity against Plasmodium berghei NK-65 infected in ICR mouse assessed as parasitemia level at 200 mg/kg, po administered day 3, 4 and 5 post infection measured on day 13 by Geimsa staining; format: functional; how it was run: as §1
[24] = Permeability of the compound at 10 uM at pH 7.4 by PAMPA; format: ADME; details: pH 7.4, 10 µM
How it was run: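 PAMPA: diluted compound in system solution buffer at pH 7.4 was placed in the donor well over a GIT-lipid-painted membrane, with acceptor solution buffer in the acceptor well. The sandwich was stirred for 30 min with the aqueous boundary layer set to 40 μm. Triplicate.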

Mus musculus [25] = assay: (§3) Apparent volume of distribution during terminal phase in CD1 mouse at 20 mg/kg, po; format: ADME, organism-based; set-up: dose 20 mg/kg, route oral; details: mouse, in vivo; how it was run: as §2
HepG2 = assay: Cytotoxicity against human HepG2 cells at 25 uM after 72 hrs by celltiter-glo assay; format: cell-based; details: hepg2, 72 h
[26] = as §3; format: ADME, organism-based; set-up: dose 20 mg/kg, route oral; details: CD1, mouse, in vivo, read-out: Vz/F; how it was run: as §2
[27] = Intrinsic clearance in human liver microsomes at 2 mM; format: ADME, Microsome; details: read-out: CLH
[28] = target: Voltage-gated inwardly rectifying potassium channel KCNH2 (Homo sapiens, UniProt Q12809); assay: Inhibition of human ERG by patch clamp assay
Sequence of Voltage-gated inwardly rectifying potassium channel KCNH2 (Q12809 whole entry): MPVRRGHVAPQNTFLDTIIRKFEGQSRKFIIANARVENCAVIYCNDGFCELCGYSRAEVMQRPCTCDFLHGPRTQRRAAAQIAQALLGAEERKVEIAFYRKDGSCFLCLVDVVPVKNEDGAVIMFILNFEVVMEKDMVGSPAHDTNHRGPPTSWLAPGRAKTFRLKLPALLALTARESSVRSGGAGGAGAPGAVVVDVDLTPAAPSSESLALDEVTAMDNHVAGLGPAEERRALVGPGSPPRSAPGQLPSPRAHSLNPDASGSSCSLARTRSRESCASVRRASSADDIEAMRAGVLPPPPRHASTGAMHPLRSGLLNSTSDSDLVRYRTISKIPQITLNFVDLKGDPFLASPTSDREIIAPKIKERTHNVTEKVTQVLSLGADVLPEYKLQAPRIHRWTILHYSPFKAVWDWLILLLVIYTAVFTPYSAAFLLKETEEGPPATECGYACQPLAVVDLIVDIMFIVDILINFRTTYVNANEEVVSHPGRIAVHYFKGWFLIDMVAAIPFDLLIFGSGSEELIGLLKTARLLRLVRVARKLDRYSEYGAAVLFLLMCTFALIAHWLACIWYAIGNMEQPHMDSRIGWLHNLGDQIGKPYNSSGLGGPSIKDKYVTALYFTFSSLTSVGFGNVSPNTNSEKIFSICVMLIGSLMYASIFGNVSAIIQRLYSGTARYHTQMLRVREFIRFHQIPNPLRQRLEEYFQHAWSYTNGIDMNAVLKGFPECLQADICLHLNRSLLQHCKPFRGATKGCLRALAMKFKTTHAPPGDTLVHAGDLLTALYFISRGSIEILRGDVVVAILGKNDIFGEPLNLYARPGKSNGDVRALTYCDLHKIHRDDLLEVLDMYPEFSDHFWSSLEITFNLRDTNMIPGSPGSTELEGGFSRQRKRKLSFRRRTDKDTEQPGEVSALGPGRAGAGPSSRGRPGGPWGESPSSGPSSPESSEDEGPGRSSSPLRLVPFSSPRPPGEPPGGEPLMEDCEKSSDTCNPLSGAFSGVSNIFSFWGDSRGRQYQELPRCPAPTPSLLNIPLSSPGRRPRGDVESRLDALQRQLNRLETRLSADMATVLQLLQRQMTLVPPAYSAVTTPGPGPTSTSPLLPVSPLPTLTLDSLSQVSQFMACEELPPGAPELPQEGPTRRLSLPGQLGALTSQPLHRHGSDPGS

| SMILES | MST (Plasmodium berghei [1]) | Activity (Raji) | IC50 [4] | Cmax (Mus musculus [6]) | Activity (HEK293) | Vd/F [8] | % activity remaining at 20 min, 1 µM (CYP2D6 [10]) | EC90 (Plasmodium falciparum [11]) | AUC (Mus musculus [12]) | solubility at 18 h, 10000 µM [13] | Activity (BJ) | Cmax (Mus musculus [14]) | Tmax (Mus musculus [15]) | AUC (Mus musculus [16]) | % activity remaining at 20 min, 10 µM (CYP2D6 [17]) | EC90 (Plasmodium falciparum [20]) | Tmax (Mus musculus [22]) | Activity (HepG2) | permeability ([24]; BLD = below limit of detection) | further results |
| --- | --- | --- | --- | --- | --- | --- | --- | --- | --- | --- | --- | --- | --- | --- | --- | --- | --- | --- | --- | --- |
| CCN(CC)CCCC(C)Nc1ccnc2cc(Cl)ccc12 (centres undefined) [CHLOROQUINE] | 22 days |  |  |  |  |  |  |  |  |  |  |  |  |  |  |  |  |  |  | MST (Plasmodium berghei [2]): 17 days |
| O=C(CCc1ccccc1)c1ccccc1OCC(O)CN1CCC(c2ccccc2)CC1 (centres undefined) | 9 days | Non-toxic | > 5 µM | 69.6 nM | Non-toxic | 278 L/kg | 78% | 0.24 µM | 6.8 µM·h | 7.3 µM (≈ 3.24 µg/mL) | Non-toxic | 1620 nM | 30 min | 0.224 µM·h | 31% | 0.75 µM | 18 min | Non-toxic |  | Vd/F [3]: 623 L/kg; Activity (Plasmodium berghei [5]): 44.5%; Activity (Plasmodium berghei [7]): 50.4%; Tmax (Mus musculus [9]): 30 min; Activity (Plasmodium berghei [18]): 33.3%; AUC (Mus musculus [19]): 15.3 µM·h; Cmax (Mus musculus [21]): 1750 nM; Activity (Plasmodium berghei [23]): 28.4%; permeability [24]: 490 ×10⁻⁶ cm/s; Vz/F (Mus musculus [25]): 1093.3 L/kg |
| O=C(CCc1ccccc1)c1cc(F)ccc1OCC(O)CN1CCC(c2ccccc2)CC1 (centres undefined) |  | Non-toxic |  | 434 nM | Non-toxic | 982 L/kg | 73% | 0.42 µM | 3.75 µM·h | 0.2 µM (≈ 0.0923 µg/mL) | Non-toxic | 481 nM | 60 min | 1.6 µM·h | 34% | 2.2 µM | 60 min | Non-toxic | BLD | EC50 (Plasmodium falciparum [11]): 0.26 µM; EC50 (Plasmodium falciparum [20]): 1.33 µM; Vd/F [26]: 224 L/kg |
| Cc1ccc(N2CCN(CC(O)COc3ccccc3C(=O)CCc3ccccc3)CC2)cc1 (centres undefined) |  | Non-toxic | > 5 µM | 302 nM | Non-toxic | 272 L/kg | 92% | 0.64 µM | 6.49 µM·h | 2.2 µM (≈ 1.01 µg/mL) | Non-toxic | 866 nM | 30 min |  | 71% | 1.3 µM | 480 min | Non-toxic | BLD | CLint scaled [27]: 38 mL/min/kg; IC50 [28]: 4.31 µM |
